From paper PMC5198968 (Cancer Science, 2016)
Entries after “also recorded” stand apart in the source; their conditions may differ.

System: Japanese patients with advanced hepatocellular carcinoma
Test: Phase I dose escalation: dose-limiting toxicities and maximum tolerated dose
Type: in vivo, human
Procedure, shortened: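 Doses started at 150 mg b.i.d. (group I) or 100 mg b.i.d. (group II) and escalated to 200 mg, with 3–9 patients per level. DLTs were drug-related AEs in cycle 1: grade 4 neutropenia lasting ≥8 days, febrile neutropenia or thrombocytopenia, most non-hematological grade ≥3 events, or defined liver-enzyme or bilirubin rises. Escalation required DLT incidence <33.3% (0/3, 1/6, 2/9). Twelve patients were added at the MTD.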

[1] = 200 mg b.i.d., expansion cohort

COC(=O)c1ccc2c(c1)NC(=O)/C2=C(\Nc1ccc(N(C)C(=O)CN2CCN(C)CC2)cc1)c1ccccc1 [nintedanib]
DLT of grade 3 diarrhea [1]: one patient in group I
DLT of grade 3 drug-induced liver injury [1]: one patient in each group
Patients who experienced a DLT (200 mg b.i.d., including expansion cohort, of 19 patients): three
Maximum tolerated dose (MTD) (both groups (mild and moderate liver impairment), oral, 28-day cycles): 200 mg b.i.d.
DLT during the MTD period (cycle 1) (group I (150, 200 mg b.i.d.) and group II (100, 150, 200 mg b.i.d.), dose escalation): No dose‐limiting toxicities were reported; also recorded: No patient experienced a DLT
